What was measured:
[1] = target: Dihydrofolate reductase (Lactobacillus casei, UniProt P00381); assay: Inhibition of dihydrofolate reductase in Lactobacillus casei; parameters: species or system Lacticaseibacillus casei; details: read-out: I50
Summary of the method: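 L. casei DHFR purified to homogeneity from an MTX-resistant overproducer strain, with enzyme level (4–5 × 10^-9 M) set by MTX titration. […] Rates were taken from the linear 0.5–2 min region. I50 is the concentration halving the rate; Ki is from the Cha equation, correcting for inhibitor depletion.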

[2] = target: T1, Dihydrofolate reductase (Escherichia coli, UniProt P0ABQ4); assay: Inhibition of dihydrofolate reductase in Escherichia coli; details: read-out: I50
T1 sequence (P0ABQ4 whole entry): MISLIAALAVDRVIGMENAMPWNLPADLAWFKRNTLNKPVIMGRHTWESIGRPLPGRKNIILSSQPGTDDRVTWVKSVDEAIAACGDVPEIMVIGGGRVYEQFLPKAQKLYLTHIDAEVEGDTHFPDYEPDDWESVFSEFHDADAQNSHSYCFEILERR
Summary of the method: (§1)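 E. coli MB 1428 MTX-resistant overproducer DHFR purified to homogeneity by MTX affinity chromatography; spectrophotometric assay at pH 7.2 with 40 μM NADPH and 44 μM dihydrofolate (Km 0.44 μM); enzyme 4 to 5×10^-9 M, titrated with MTX. Rates taken over linear 0.5–2 min (<10% substrate used). I50 = half of control rate; Ki from I50 via Cha equation corrected for enzyme-bound inhibitor.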

[3] = target: T2, Dihydrofolate reductase (Homo sapiens, UniProt P00374); assay: Inhibition of dihydrofolate reductase in HeLa cells; type: cell-based; details: read-out: I50
T2 sequence (P00374 whole entry): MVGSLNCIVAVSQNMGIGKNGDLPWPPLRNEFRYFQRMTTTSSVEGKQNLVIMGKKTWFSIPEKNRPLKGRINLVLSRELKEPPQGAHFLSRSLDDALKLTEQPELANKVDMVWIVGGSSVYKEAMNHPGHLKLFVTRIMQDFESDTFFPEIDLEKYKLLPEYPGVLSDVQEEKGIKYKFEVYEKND

[4] = test system: Escherichia coli; assay: Inhibition constant (Ki) was determined in Escherichia coli; type: functional; summary of the method: as §1
[5] = test system: HuTu80; assay: Inhibition of growth (cytotoxicity) of HuTu 80 cell line in vitro; type: functional, cell-based; details: Homo sapiens
Summary of the method: (§2)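 About 1 × 10^5 L1210 or HuTu 80 cells in 1 mL of their original medium with inhibitor, 37 °C for 72 h; counted by Coulter counter (10- to 20-fold growth in controls). EC50 = concentration reducing growth 50% versus inhibitor-free controls.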

[6] = target: Lacticaseibacillus casei; assay: Inhibition constant (Ki) was determined in Lactobacillus casei; type: functional
[7] = test system: L1210; assay: Inhibition of growth (cytotoxicity) of L1210 cell line in vitro; type: functional, cell-based; details: Mus musculus; summary of the method: as §2

Sequence of Dihydrofolate reductase (Lactobacillus casei, UniProt P00381) (P00381 whole entry): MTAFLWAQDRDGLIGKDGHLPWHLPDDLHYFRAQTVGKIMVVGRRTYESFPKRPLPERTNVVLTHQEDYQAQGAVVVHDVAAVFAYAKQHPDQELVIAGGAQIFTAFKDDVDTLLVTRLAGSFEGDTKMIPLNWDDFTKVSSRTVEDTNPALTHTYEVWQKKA

| Compound | IC50 [1] | IC50 [2] | IC50 [3] | Ki [4] | EC50 [5] | Ki [6] | EC50 [7] |
| --- | --- | --- | --- | --- | --- | --- | --- |
| Nc1nc(N)c2nc(CNc3ccc(C(=O)NC(CCC(=O)O)C(=O)O)cc3F)cnc2n1 (configuration not stated) | 3.5 nM | 5 nM | 19 nM | 0.03 nM | 2.3 nM | 0.06 nM | 1 nM |
| Nc1nc(N)c2nc(CNc3ccc(C(=O)NC(CCC(=O)O)C(=O)O)c(F)c3)cnc2n1 (configuration not stated) | 4.7 nM | 10 nM | 27 nM | 0.08 nM | 4.8 nM | 0.095 nM | 2.3 nM |
| Nc1nc(N)c2nc(CNc3ccc(C(=O)N[C@@H](CCC(=O)O)C(=O)O)cc3)cnc2n1 [AMINOPTERIN] | 5 nM | 11 nM | – | 0.09 nM | 4.7 nM | 0.11 nM | 1.8 nM |
| CN(Cc1cnc2nc(N)nc(N)c2n1)c1ccc(C(=O)N[C@@H](CCC(=O)O)C(=O)O)cc1 [METHOTREXATE] | – | – | – | – | 4.5 nM | – | 3.2 nM |
